Screening data: PubChem, several laboratories
Compounds with a hit are over-represented: about 2.7% of the library has one in this group of screens.
sdo1 growth = restores growth of sdo1-depleted yeast; z-score at 10 µM; S. cerevisiae sdo1-depleted JHY4D growth rescue, OD600 30 h; stronger effect = higher value; pdr5 snq2 efflux-pump mutant strain; AID 817; 0.21% of 140,000 active;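 active = z-score above 3 at both the 24 hr and the 30 hr optical density reads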;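 note: z-score against mean and SD of all compound wells on the same plate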
RAM network inh = yeast RAM network inhibition; S. cerevisiae dse1pr::URA3 reporter, 5-FOA growth OD615, 2 d; analog-sensitive cbk1-as2 kinase mutant strain; inhibition, % at 50 µM; 1.8% of 190,000 active; AID 868;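 active = inhibition above a set limit, 3 SD over mean compound inhibition, cut at about 8.4% in these data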;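 note: 0% = DMSO-only wells with no growth and 100% = 10 µM 1-NA-PP1 full growth; inhibition rescues growth on 5-FOA so higher OD means more RAM inhibition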
Yeast growth inh = reduces growth of yeast BB579 in restrictive medium; S. cerevisiae BB579 growth, OD615, 48 h; inhibition, % at 10 µM; 0.51% of 140,000 active;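 active = inhibition above a set limit, 3 SD over the mean compound inhibition, cut at about 44% in these data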
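System: Saccharomyces cerevisiae DeaD strain BB579, replicative lifespan model yeast. Buffer or medium: restrictive glucose-based CSMM-D medium. Doses: one dose, 10 µM compound with 0.25% DMSO. Timing: 4 h preincubation and 48 h exposure at 30 °C. Detection: turbidity as optical density at 615 nm. Benchmarks: amphotericin B 10 µg/mL, positive.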
Yeast life ext = yeast lifespan extension | S. cerevisiae growth with nicotinamide, OD615; deaD strain in restrictive glucose medium | 0.68% of 130,000 active | AID 775 | inhibition of the nicotinamide effect, % at 10 µM;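 active = inhibition above a set limit, placed 3 SD over the median of all compounds, cut at about 26% in these data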;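 note: 0% = nicotinamide-treated wells and 100% = cells grown without nicotinamide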
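Buffer or medium: CSMM-D glucose medium, restrictive; test system: modified budding yeast, DeaD strain; compound: single dose 10 µM compound, 0.25% DMSO; schedule: culture preincubation 4 h, compound exposure 48 h, both 30 °C; detection: optical density (absorbance) at 615 nm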
RAM efflux-def = RAM network inhibitors in efflux-deficient yeast. shares compounds with RAM network inh. max inhibition, %. AID 1305. 1,200 tested, under 10 active. S. cerevisiae efflux-deficient reporter strain, 5-FOA growth OD615, 2 days; call rule not given here;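 note: plate controls were vehicle for no effect and reference inhibitor for full effect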
Active calls of the source: *; . = no result given.

SMILES	sdo1 growth	RAM network inh	Yeast growth inh	Yeast life ext	RAM efflux-def
COc1ccccc1NC(=O)c1cc(Br)ccc1Cl	.	0	.	.	.
N=C1C(c2nc3ccccc3s2)=C(O)CN1Cc1ccccc1	-1.4	6	-27	.	.
CCOC(=O)c1ccc(NC(=O)Nc2ccc3c4c(cccc24)C(=O)N3CC)cc1	-0.68	18*	-31	3	4
COc1cc(C(=S)N2CCCC2)cc(Cl)c1OCC(=O)Nc1ccc(C)cc1C	-0.64	3	-18	-1	.
Cc1nn(Cc2ccccc2)c(C)c1NC(=O)Cn1nc([N+](=O)[O-])c(Cl)c1C	1.1	0	-21	-4	.
CN(C)CCOC(=O)CCc1ccccc1	1.2	2	10	-6	.
O=C(O)C1CSC2(c3ccc(F)cc3)CCC(=O)N12 (stereo not drawn)	.	2	.	.	.
Cc1c(NC(=S)NC(NC(=O)CC(C)C)C(Cl)(Cl)Cl)c(=O)n(-c2ccccc2)n1C (stereo not drawn)	2	-1	-8	-4	.
CN(C)CCCN(C(=O)c1ccco1)c1nc2c(F)cccc2s1	.	0	.	.	.
CCOP(=O)(OCC)c1nc(-c2cccc3ccccc23)oc1NCc1ccc(OC)cc1	.	13*	.	.	2
CC(C)CC1=NN2C(=N)/C(=C\c3coc4ccccc4c3=O)C(=O)N=C2S1	.	14*	.	.	2
CCOc1ccc(N(C)S(=O)(=O)c2ccc3[nH]cc(C(=O)NCCOC)c(=O)c3c2)cc1	.	14*	.	.	11
Cc1ccccc1OCCNC(=O)c1ccccc1Sc1ccccc1C#N	-0.71	14*	0	-13	2
CCOC(=O)CSc1nnc(-c2cc(OC)c(OC)c(OC)c2)o1	.	0	.	.	.
O=C(NCCOc1ccccc1)C(=O)NCC1CCCO1 (stereo not drawn)	.	2	.	.	.
C[N+]1(C)CCC(=C2c3ccccc3CC(=O)c3sccc32)CC1	0.76	0	-20	-1	.
O=C(/C=C/c1cccc(Br)c1)N1CCN(c2cccc(C(F)(F)F)c2)CC1	-1	16*	-33	4	3
CC(=O)Oc1cccc(N2C(=O)c3ccc(C(=O)Nc4c[nH]c(=O)[nH]c4=O)cc3C2=O)c1	.	12*	.	.	3
CCOc1ccc(-c2c(C(=O)N/N=C/c3ccc(OC)cc3)nnn2-c2nonc2N)cc1	0.79	12*	-24	6	1
COc1cccc(NC(=S)NCc2ccc3c(c2)cc(C)n3C)c1	.	12*	.	.	6
O=C(/C=C/c1ccc(OCc2ccccc2)c(OCc2ccccc2)c1)c1cccnc1	-0.08	14*	-20	5	6
O=C(COC(=O)c1cc(-c2cccc(Br)c2)nc2ccccc12)NCC1CCCO1 (stereo not drawn)	.	15*	.	.	3
CNC(=S)N(CCc1ccc(OC)c(OC)c1)Cc1cc2c(C)cc(C)cc2[nH]c1=O	-0.36	16*	-6	-2	2
Nc1nonc1/C(=N/O)N1CCN(CCO)CC1	0.69	1	-48	-4	.
O=C(c1cccs1)N(CC1CCCO1)c1nc(-c2ccccc2)cs1 (stereo not drawn)	0.45	16*	-32	-9	2
SMILES	sdo1 growth	RAM network inh	Yeast growth inh	Yeast life ext	RAM efflux-def
O=C(c1cnc(-c2ccc(Cl)cc2)s1)c1ccc(Cl)cc1Cl	-0.04	15*	-40	-5	3
COc1cc2c(=O)n(CCC(=O)NCC3CCCO3)c(=O)n(CC(=O)c3ccc(Cl)cc3)c2cc1OC (stereo not drawn)	.	1	.	.	.
Nc1nc(N)nc(-c2ccc(Oc3ccccc3)cc2)n1	-1.2	6	-10	-4	.
COc1cc(-c2nc(-c3ccc4c(c3)-c3ccccc3S4(=O)=O)c(-c3ccccc3)[nH]2)cc(OC)c1OC	-0.02	6	-54	-4	.
O=C(Nc1ccc(Cl)cn1)c1ccc(Br)c(S(=O)(=O)N2CCCCC2)c1	.	3	.	.	.
CCc1ccc(N/C(SCc2cccc(F)c2)=C(/C#N)C(=O)NCc2ccco2)cc1	-0.14	16*	-20	7	5
COc1ccc(-c2nc3c4ccccc4ccn3c2CN2CCCCC2)cc1	.	1	.	.	.
O=C(NCc1ccc2c(c1)OCO2)c1cc(-c2ccccn2)nc2ccccc12	.	14*	.	.	3
Cc1cc(C)c(C)c(S(=O)(=O)N2CCC(C(=O)OCC(=O)N3c4ccccc4NC(=O)C3(C)C)CC2)c1C	-0.13	12*	-58	0	2
CCOC(=O)/C(C#N)=C(C)/C=C1\Sc2ccccc2N1CC	0.19	22*	-49	0	3
CCN(CC)S(=O)(=O)c1ccc(N2CCN(c3cccc(OC)c3)CC2)c([N+](=O)[O-])c1	0.37	13*	-28	12	5
CCN(CC)C(=O)COc1ccc2oc(C)c(C(=O)OC(C)C)c2c1	-0.16	1	-23	-2	.
CNC(=O)/C(C#N)=C/c1ccc(-c2ccccc2[N+](=O)[O-])o1	.	4	.	.	.
O=C(CSc1nc(-c2ccccc2)cs1)Nc1nccs1	-1.4	4	-1	-10	.
CCCCCCN(C(=O)CCCCCN1C(=O)NC(c2ccc(-c3ccccc3)cc2)C(C(=O)OCc2ccccc2)=C1C)C(C)C(=O)NCCCC (stereo not drawn)	1.3	28*	-26	19	6
CCOC(=O)c1sc(NC(=O)/C=C/c2cnn(CC)c2C)c(C(=O)OCC)c1C	-1.7	12*	-18	0	3
CCN=C1SC(CC(=O)Nc2ccc(C(F)(F)F)cc2)C(=O)N1CC (stereo not drawn)	-0.71	1	-35	-10	.
CC(C)CNC(=O)c1c(N)n(/N=C/c2ccccn2)c2nc3ccccc3nc12	-2	15*	-33	-8	4
CCOc1ccc(N2C(=O)CC(Sc3ncccn3)C2=O)cc1 (stereo not drawn)	-0.23	4	-7	-5	.
Cc1ccc(CC(=O)N2CCN(c3cccc(C(F)(F)F)c3)CC2)cc1	-0.82	4	-29	-15	.
O=S(=O)(c1ccccc1F)N(Cc1ccco1)Cc1nnc(-c2ccccc2Br)o1	-0.98	17*	-32	-2	1
CCCOc1ccc(CC(=O)NNC(=S)Nc2ccccc2)cc1Br	-0.97	15*	-27	.	2
CCCCCc1c2c(cc(O)c1C(=O)O)OC(=O)c1c(cc(OC)cc1C(=O)CCCC)O2	.	13*	.	.	3
CCOc1cc(CNc2ccc(CNc3ncn[nH]3)cc2)ccc1OCc1ccccc1	-1.2	12*	-11	-5	7
CCCOC(=O)c1c(NC(=O)/C=C/c2cnn(C)c2C)sc(C(=O)OCC)c1C	-1.1	1	-36	-12	.
CCOC(=O)c1c(NC(=O)CSc2nnnn2-c2ccc(OC)cc2)sc(C)c1C	-1.3	12*	42	-4	2
CCN(CC)CCCN1C(=O)C(O)=C(C(=O)c2ccco2)C1c1ccc(OC(C)C)cc1 (stereo not drawn)	-0.07	0	-15	-14	.
O=C(O)CC/C(=C\c1ccc(N2CCOCC2)c([N+](=O)[O-])c1)c1nc2ccccc2s1	.	3	.	.	.
O=C(c1ccc(N2C(=O)CCC2=O)cc1)N1CCN(c2ccccc2)CC1	0.12	0	-22	-8	.
CCc1cc(=O)oc2cc(C)c(CN3CCCC3)c(O)c12	-0.08	1	-43	57	.
